The values that follow come from publication PMC3880595 (Journal of medicinal chemistry, 2013).

A short description of one data set: RP-HPLC capacity factor. It counts as physicochemical. The note with it: chromatographic, Grace Vydac C-18, 20-min gradient of 16-26% acetonitrile in 20 mM HCl, 1 mL/min.
In data set [1] the target is T1, MC1 receptor (Mus musculus, UniProt Q01727). Kind of data set: In vitro competitive binding assay against ^125I-. Set-up: species or system murine. In short, it runs like this:
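B16/F1 cells seeded at 2.5 × 10^5/well, grown overnight at 37 °C, then washed with binding medium (MEM, 25 mM HEPES pH 7.4, 0.2% BSA, 0.3 mM 1,10-phenanthroline). Incubated 2 h at 25 °C with ~30,000 cpm 125I-(Tyr2)-NDP-MSH plus test peptide at 10^-13 to 10^-6 M. Rinsed twice with ice-cold 0.2% BSA/0.01 M PBS (pH 7.4), lysed 5 min in 1 M NaOH, gamma-counted. Run in triplicate.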

Data set [2] addresses T1, MC1 receptor. The note with it: read-out: MC1 receptor binding affinity; B16/F1 cells; cited from earlier work.

Like-named read-outs stand apart in the source and are kept apart here. Positions of bridges follow the written chain, without caps; N, C: chain ends. Non-standard residues stand in square brackets, D forms with d. Residues, ends and D or L forms follow the SMILES beside them. Nle = CCCC[C@H](N)C(=O)O

T1 sequence (Q01727 whole entry): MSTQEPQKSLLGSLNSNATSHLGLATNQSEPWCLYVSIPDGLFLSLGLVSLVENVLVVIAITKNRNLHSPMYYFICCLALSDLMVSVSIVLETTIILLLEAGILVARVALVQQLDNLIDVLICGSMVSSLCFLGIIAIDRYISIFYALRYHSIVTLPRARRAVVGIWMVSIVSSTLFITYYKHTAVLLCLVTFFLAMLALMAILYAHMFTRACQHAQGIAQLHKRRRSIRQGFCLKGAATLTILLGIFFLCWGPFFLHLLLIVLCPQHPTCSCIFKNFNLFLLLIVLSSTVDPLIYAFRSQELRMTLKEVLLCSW

Take `CC(C)[C@H](NC(=O)[C@@H]1CCCN1C(=O)[C@H](CCCNC(=N)N)NC(=O)[C@H](CS)NC(=O)[C@H](Cc1c[nH]c2ccccc12)NC(=O)[C@H](CCCNC(=N)N)NC(=O)[C@@H](Cc1ccccc1)NC(=O)[C@H](Cc1c[nH]cn1)NC(=O)[C@H](CCC(=O)O)NC(=O)[C@H](CS)NC(=O)[C@H](CS)NC(=O)[C@H](CCCCN)NC(=O)[C@@H]1CC(=O)N[C@@H](CCCNC(=N)N)C(=O)N[C@@H](Cc2ccccc2)C(=O)N[C@@H](CC(=O)O)C(=O)N[C@H](Cc2ccc(O)cc2)C(=O)N1)C(N)=O` [RFD-Lys-(Arg^11)CCMSH] (RFD[dY]DKCCEH[dF]RWCRPV-NH2; lactam N-5): the “Capacity factor (k')” value in “RP-HPLC capacity factor” was 3.77. This compound also showed an IC50 on MC1 receptor [1] of 0.82 ± 0.06 nM.

For the compound `CCCC[C@@H]1NC(=O)[C@H](CCCNC(=N)N)NC(=O)C[C@@H](C(=O)N[C@@H](CCCCN)C(=O)N[C@@H](CS)C(=O)N[C@@H](CS)C(=O)N[C@@H](CCC(=O)O)C(=O)N[C@@H](Cc2c[nH]cn2)C(=O)N[C@H](Cc2ccccc2)C(=O)N[C@@H](CCCNC(=N)N)C(=O)N[C@@H](Cc2c[nH]c3ccccc23)C(=O)N[C@@H](CS)C(=O)N[C@@H](CCCNC(=N)N)C(=O)N2CCC[C@H]2C(=O)N[C@H](C(N)=O)C(C)C)NC(=O)[C@@H](Cc2ccc(O)cc2)NC(=O)[C@H](CC(=O)O)NC1=O` [RNleD-Lys-(Arg^11)CCMSH] (R[Nle]D[dY]DKCCEH[dF]RWCRPV-NH2; lactam N-5), the “Capacity factor (k')” value in “RP-HPLC capacity factor” was determined as 4.36. Moreover, the IC50 on MC1 receptor [1] was 2.99 ± 0.26 nM.

In the case of `CC(C)[C@H](NC(=O)[C@@H]1CCCN1C(=O)[C@H](CCCNC(=N)N)NC(=O)[C@H](CS)NC(=O)[C@H](Cc1c[nH]c2ccccc12)NC(=O)[C@H](CCCNC(=N)N)NC(=O)[C@@H](Cc1ccccc1)NC(=O)[C@H](Cc1c[nH]cn1)NC(=O)[C@H](CCC(=O)O)NC(=O)[C@H](CS)NC(=O)[C@H](CS)NC(=O)[C@H](CCCCN)NC(=O)[C@@H]1CC(=O)N[C@@H](CCCNC(=N)N)C(=O)N[C@@H](CO)C(=O)N[C@@H](CC(=O)O)C(=O)N[C@H](Cc2ccc(O)cc2)C(=O)N1)C(N)=O` [RSD-Lys-(Arg^11)CCMSH, c[Arg-Ser-Asp-DTyr-Asp]-Lys-Cys-Cys-Glu-His-DPhe-Arg-Trp-Cys-Arg-Pro-Val-NH2] (RSD[dY]DKCCEH[dF]RWCRPV-NH2; lactam N-5), in “RP-HPLC capacity factor”, the “Capacity factor (k')” value worked out at 2.19. The IC50 at MC1 receptor [1] turned out to be 1.3 ± 0.36 nM.

On MC1 receptor [1], `CC(C)[C@H](NC(=O)[C@@H]1CCCN1C(=O)[C@H](CCCNC(=N)N)NC(=O)[C@H](CS)NC(=O)[C@H](Cc1c[nH]c2ccccc12)NC(=O)[C@H](CCCNC(=N)N)NC(=O)[C@@H](Cc1ccccc1)NC(=O)[C@H](Cc1c[nH]cn1)NC(=O)[C@H](CCC(=O)O)NC(=O)[C@H](CS)NC(=O)[C@H](CS)NC(=O)[C@H](CCCCN)NC(=O)[C@@H]1CC(=O)N[C@@H](CCCNC(=N)N)C(=O)N[C@H](Cc2ccccc2)C(=O)N[C@@H](CC(=O)O)C(=O)N[C@H](Cc2ccc(O)cc2)C(=O)N1)C(N)=O` [RfD-Lys-(Arg^11)CCMSH] (R[dF]D[dY]DKCCEH[dF]RWCRPV-NH2; lactam N-5) came in with an IC50 of 1.35 ± 0.08 nM.

For “RGD-Lys-(Arg^11)CCMSH: cyclic RGD motif {Arg-Gly-Asp-DTyr-Asp} attached to [Cys^3,4,10, D-Phe^7, Arg^11]α-MSH3-13 peptide via a lysine linker (RGDYDKCCEHFRWCRPV; lactam cycle c[Arg1-Gly-Asp-dTyr-Asp5]; (Arg1 alpha-amine to Asp5 side-chain carboxyl); D-Tyr4; D-Phe11; C-terminal amide; Lys6 linker)”, the IC50 in the data set with MC1 receptor [2] was 2.1 nM.
